ChEMBL document CHEMBL1275283, “Synthesis and evaluation of novel stearoyl-CoA desaturase 1 inhibitors: 1'-{6-[5-(pyridin-3-ylmethyl)-1,3,4-oxadiazol-2-yl]pyridazin-3-yl}-3,4-dihydrospiro[chromene-2,4'-piperidine] analogs” (Eur J Med Chem, 2010)
Values after ≈ are worked out from the molar mass of the structure shown. Active and inactive are the calls of the source. No cut-off for these calls is given here.

Legend:
Stearoyl-CoA desaturase [1] = biological target: T1, Stearoyl-CoA desaturase (Homo sapiens, UniProt O00767); assay: Inhibition of SCD1 in HEK293A cell microsomes assessed as reduction in conversion of [14C]stearic acid to [14C]oleic acid after 30 mins; design: species or system HEK293-A, Microsome
T1 sequence (O00767 whole entry): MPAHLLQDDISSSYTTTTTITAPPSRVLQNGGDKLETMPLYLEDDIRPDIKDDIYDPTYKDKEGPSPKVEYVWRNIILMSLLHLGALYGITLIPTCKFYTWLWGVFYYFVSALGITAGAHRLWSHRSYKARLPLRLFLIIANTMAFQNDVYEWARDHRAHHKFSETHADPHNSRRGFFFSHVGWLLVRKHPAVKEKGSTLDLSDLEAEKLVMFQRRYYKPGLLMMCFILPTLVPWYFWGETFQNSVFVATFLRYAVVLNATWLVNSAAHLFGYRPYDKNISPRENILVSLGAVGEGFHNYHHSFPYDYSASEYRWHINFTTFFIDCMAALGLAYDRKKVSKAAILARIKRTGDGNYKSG

Acyl-CoA desaturase 1 = biological target: T2, Acyl-CoA desaturase 1 (Mus musculus, UniProt P13516); assay: Inhibition of SCD1 in mouse microsome assessed as reduction in conversion of [14C]stearic acid to [14C]oleic acid after 30 mins; assay type: microsomes
T2 sequence (P13516 whole entry): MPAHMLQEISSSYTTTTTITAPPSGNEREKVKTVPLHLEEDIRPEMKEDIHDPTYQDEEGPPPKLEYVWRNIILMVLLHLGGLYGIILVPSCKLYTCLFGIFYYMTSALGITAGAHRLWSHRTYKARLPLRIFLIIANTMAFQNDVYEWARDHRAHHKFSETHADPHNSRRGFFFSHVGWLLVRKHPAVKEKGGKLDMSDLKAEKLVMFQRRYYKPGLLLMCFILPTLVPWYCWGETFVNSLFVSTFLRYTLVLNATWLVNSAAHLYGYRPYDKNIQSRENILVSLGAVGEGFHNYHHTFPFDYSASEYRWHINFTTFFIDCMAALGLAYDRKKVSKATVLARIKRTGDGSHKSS

Stearoyl-CoA desaturase [2] = biological target: T1, Stearoyl-CoA desaturase; assay: Inhibition of human SCD1 expressed in HEK293A cells assessed as reduction in conversion of [14C]stearic acid to [14C]oleic acid after 30 mins; assay type: cell-based, HEK293-A
Procedure, shortened: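 293A cells stably expressing human SCD1 (G418-selected) grown to confluence in DMEM + 10% FBS. Cells preincubated with compound 30 min, then given 0.1 µCi [14C]stearate for 4 h. Lipids saponified in KOH, separated by AgNO3-TLC, and the [14C]oleate/[14C]stearate ratio used as activity. IC50 derived from this read-out.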

Mus musculus [3] = assay: Inhibition of liver SCD1 activity in po dosed db/db mouse assessed as reduction in conversion of [14C]stearic acid to [14C]oleic acid; assay type: functional; conditions: read-out: ID50 (the source's name)
Procedure, shortened: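 Seven-week-old male db/db mice dosed by oral gavage 2 h before i.p. [14C]stearate (100 µCi/kg in saline with 2% BSA). Livers harvested 1 h later and homogenized in cold PBS. Saponified homogenate analyzed by AgNO3-TLC for the [14C]oleate/[14C]stearate ratio. ID50 is the dose giving 50% inhibition.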

[4] = Aqueous solubility of the compound at acidic JP-1 solution of pH 1.2 by HPLC analysis; assay type: physicochemical
Procedure, shortened: (§1)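 Solubility measured in purchased aqueous acidic JP-1 (pH 1.2) or neutral JP-2 (pH 6.8) media. Samples analyzed by HPLC, with UV peak area compared to a calibration standard of 250 µM compound in CH3CN/water 1:1. Means of at least two experiments.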

[5] = Aqueous solubility of the compound at neutral JP-2 solution of pH 6.8 by HPLC analysis; assay type: physicochemical; procedure, shortened: as §1
[6] = Cmax in C57BL/6J mouse at 20 mg/kg, po up to 8 hrs; assay type: ADME, organism-based; design: dose 20 mg/kg, route oral; conditions: in vivo
Procedure, shortened: (§2)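 Oral gavage via intubation tube at 20 mg/kg in propylene glycol/Tween 4:1, n = 3 C57BL/6J mice. Plasma sampled up to 8 h after dosing. Values are arithmetic means of at least two experiments.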

[7] = Tmax in C57BL/6J mouse at 20 mg/kg, po; assay type: ADME, organism-based; design: dose 20 mg/kg, route oral; conditions: in vivo; procedure, shortened: as §2
[8] = AUC (0 to 8 hrs) in C57BL/6J mouse at 20 mg/kg, po; assay type: ADME, organism-based; design: time < 8 hr, dose 20 mg/kg, route oral; conditions: plasma; procedure, shortened: as §2
[9] = Half life in C57BL/6J mouse at 20 mg/kg, po; assay type: ADME, organism-based; design: dose 20 mg/kg, route oral; conditions: in vivo; procedure, shortened: as §2
[10] = Metabolic stability of the compound in human liver microsomes after 30 mins; assay type: ADME, Microsome; conditions: read-out: Stability
Procedure, shortened: (§3)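 Stability reported as % parent remaining after 30 min incubation with murine or human liver microsomes. Means of at least two experiments.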

[11] = Metabolic stability of the compound in mouse liver microsomes after 30 mins; assay type: ADME, Microsome; conditions: read-out: Stability; procedure, shortened: as §3
Cytochrome P450 1A2 = biological target: T3, Cytochrome P450 1A2 (Homo sapiens, UniProt P05177); assay: Inhibition of CYP1A2; assay type: ADME
T3 sequence (P05177 whole entry): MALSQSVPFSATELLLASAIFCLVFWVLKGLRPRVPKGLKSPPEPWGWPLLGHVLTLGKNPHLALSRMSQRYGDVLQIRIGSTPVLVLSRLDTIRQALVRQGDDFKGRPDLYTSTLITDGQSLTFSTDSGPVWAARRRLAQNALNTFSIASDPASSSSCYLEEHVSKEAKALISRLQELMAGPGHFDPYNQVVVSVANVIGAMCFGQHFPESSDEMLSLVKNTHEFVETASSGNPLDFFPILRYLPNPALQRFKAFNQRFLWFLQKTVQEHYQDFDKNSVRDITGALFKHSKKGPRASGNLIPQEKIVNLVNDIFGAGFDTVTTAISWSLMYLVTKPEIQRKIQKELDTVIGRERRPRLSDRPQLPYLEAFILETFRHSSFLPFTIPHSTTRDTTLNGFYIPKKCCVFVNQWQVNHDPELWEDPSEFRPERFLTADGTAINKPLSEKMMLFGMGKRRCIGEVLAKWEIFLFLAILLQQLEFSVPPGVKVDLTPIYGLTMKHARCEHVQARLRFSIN

Cytochrome P450 2C9 = Cytochrome P450 2C9 (Homo sapiens, UniProt P11712); assay: Inhibition of CYP2C9; assay type: ADME
Cytochrome P450 2C19 = Cytochrome P450 2C19 (Homo sapiens, UniProt P33261); assay: Inhibition of CYP2C19; assay type: ADME
Cytochrome P450 2D6 = Cytochrome P450 2D6 (Homo sapiens, UniProt P10635); assay: Inhibition of CYP2D6; assay type: ADME
Cytochrome P450 3A4 = Cytochrome P450 3A4 (Homo sapiens, UniProt P08684); assay: Inhibition of CYP3A4; assay type: ADME
[12] = Half life in C57BL/6J mouse at 5 mg/kg, iv; assay type: ADME, organism-based; design: dose 5 mg/kg, route intravenous; conditions: in vivo
Procedure, shortened: (§4)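 Single intravenous tail-vein injection, 5 mg/kg in DMA/Tween80/saline 10:10:80, C57BL/6J mice (n = 2). Plasma collected up to 8 h post-dose. Means of at least two experiments.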

[13] = Clearance in C57BL/6J mouse at 5 mg/kg, iv up to 8 hrs; assay type: ADME, organism-based; design: dose 5 mg/kg, route intravenous; conditions: in vivo; procedure, shortened: as §4
[14] = Volume of distribution in C57BL/6J mouse at 5 mg/kg, iv up to 8 hrs; assay type: ADME, organism-based; design: dose 5 mg/kg, route intravenous; conditions: in vivo; procedure, shortened: as §4
Mus musculus [15] = assay: Toxicity in C57BL/6J mouse assessed as abnormalities in skin at 10 mg/kg, po QD for 7 days measured post last dose; assay type: organism-based; design: dose 10 mg/kg, route oral; conditions: in vivo, 168 h
Mus musculus [16] = assay: Inhibition of delta-(9)-desaturase in po dosed C57BL/6J mouse assessed as reduction in plasma desaturation index (C18:1/C18:0) QD for 7 days measured post last dose; assay type: functional, organism-based
Procedure, shortened: (§5)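 Nine-week-old male C57BL/6J mice on a high-carbohydrate diet (77.8 kcal% carbohydrate) for 7 days. Oral gavage once daily each evening at 0.3, 1, 3 or 10 mg/kg in propylene glycol/Tween 80 (4/1); n = 4. Serum taken the morning after the seventh dose, saponified in methanolic KOH and extracted with hexane. Index is oleate/stearate.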

Mus musculus [17] = assay: Inhibition of delta-(9)-desaturase in C57BL/6J mouse assessed as reduction in plasma desaturation index (C18:1/C18:0) at 1 mg/kg, po QD for 7 days measured post last dose; assay type: functional, organism-based; design: dose 1 mg/kg; procedure, shortened: as §5
Mus musculus [18] = assay: Inhibition of delta-(9)-desaturase in C57BL/6J mouse assessed as reduction in plasma desaturation index (C18:1/C18:0) at 10 mg/kg, po QD for 7 days measured post last dose; assay type: functional; conditions: 168 h; procedure, shortened: as §5
Mus musculus [19] = assay: Inhibition of delta-(9)-desaturase in C57BL/6J mouse assessed as reduction in plasma desaturation index (C18:1/C18:0) at 0.3 mg/kg, po QD for 7 days measured post last dose; assay type: functional; conditions: 168 h; procedure, shortened: as §5
[20] = Oral bioavailability in C57BL/6J mouse at 20 mg/kg up to 8 hrs; assay type: ADME, organism-based; conditions: in vivo
Procedure, shortened: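 Bioavailability derived from plasma exposure after oral dosing (20 mg/kg, PG/Tween 4:1 by intubation tube, n = 3) and intravenous tail-vein dosing (5 mg/kg, DMA/Tween80/saline 10:10:80, n = 2) in C57BL/6J mice. Plasma sampled up to 8 h.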

Mus musculus [21] = assay: Toxicity in C57BL/6J mouse assessed occurrence of mild eye fissures at 3 to 10 mg/kg, po QD for 7 days measured post last dose; assay type: organism-based; design: dose 3-10 mg/kg, route oral; conditions: in vivo, 168 h
Mus musculus [22] = assay: Toxicity in C57BL/6J mouse assessed change in size of Harderian gland at 3 to 10 mg/kg, po QD for 7 days measured post last dose; assay type: organism-based; design: dose 3-10 mg/kg, route oral; conditions: in vivo, 168 h
Mus musculus [23] = assay: Toxicity in C57BL/6J mouse assessed change in size of […] at 3 to 10 mg/kg, po QD for 7 days measured post last dose; assay type: organism-based; design: dose 3-10 mg/kg, route oral; conditions: in vivo, 168 h
Mus musculus [24] = assay: Toxicity in C57BL/6J mouse assessed change in organ morphology up to 10 mg/kg, po QD for 7 days measured post last dose by autopsy; assay type: organism-based; design: dose 10 mg/kg, route oral; conditions: in vivo, 168 h

Sequence of Cytochrome P450 3A4 (P08684 whole entry): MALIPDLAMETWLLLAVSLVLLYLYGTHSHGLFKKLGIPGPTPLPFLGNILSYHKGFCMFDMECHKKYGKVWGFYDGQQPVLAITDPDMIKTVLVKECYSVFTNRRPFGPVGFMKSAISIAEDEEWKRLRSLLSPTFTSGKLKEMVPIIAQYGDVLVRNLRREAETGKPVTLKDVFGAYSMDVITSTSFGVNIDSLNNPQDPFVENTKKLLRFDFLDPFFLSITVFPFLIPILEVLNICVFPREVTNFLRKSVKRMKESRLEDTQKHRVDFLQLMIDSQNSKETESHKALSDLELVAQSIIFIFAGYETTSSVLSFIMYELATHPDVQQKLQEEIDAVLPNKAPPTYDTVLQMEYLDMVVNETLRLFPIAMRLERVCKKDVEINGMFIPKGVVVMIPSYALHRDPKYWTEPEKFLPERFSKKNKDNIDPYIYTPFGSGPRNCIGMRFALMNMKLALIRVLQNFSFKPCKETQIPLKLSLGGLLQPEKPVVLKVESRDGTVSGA
Sequence of Cytochrome P450 2D6 (P10635 whole entry): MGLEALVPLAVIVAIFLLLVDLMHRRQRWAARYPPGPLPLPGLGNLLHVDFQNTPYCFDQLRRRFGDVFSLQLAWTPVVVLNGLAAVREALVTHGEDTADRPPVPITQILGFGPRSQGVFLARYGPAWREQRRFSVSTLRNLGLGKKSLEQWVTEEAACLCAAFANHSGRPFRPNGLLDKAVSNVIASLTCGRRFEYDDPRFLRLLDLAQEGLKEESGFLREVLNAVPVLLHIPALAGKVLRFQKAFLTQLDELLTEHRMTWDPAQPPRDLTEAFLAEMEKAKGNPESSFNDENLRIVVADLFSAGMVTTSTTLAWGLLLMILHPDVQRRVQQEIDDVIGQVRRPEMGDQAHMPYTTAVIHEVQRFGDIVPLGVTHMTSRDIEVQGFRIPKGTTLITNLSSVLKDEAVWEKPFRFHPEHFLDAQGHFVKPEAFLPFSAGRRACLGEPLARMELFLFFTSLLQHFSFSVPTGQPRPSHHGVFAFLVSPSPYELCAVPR
Sequence of Cytochrome P450 2C9 (P11712 whole entry): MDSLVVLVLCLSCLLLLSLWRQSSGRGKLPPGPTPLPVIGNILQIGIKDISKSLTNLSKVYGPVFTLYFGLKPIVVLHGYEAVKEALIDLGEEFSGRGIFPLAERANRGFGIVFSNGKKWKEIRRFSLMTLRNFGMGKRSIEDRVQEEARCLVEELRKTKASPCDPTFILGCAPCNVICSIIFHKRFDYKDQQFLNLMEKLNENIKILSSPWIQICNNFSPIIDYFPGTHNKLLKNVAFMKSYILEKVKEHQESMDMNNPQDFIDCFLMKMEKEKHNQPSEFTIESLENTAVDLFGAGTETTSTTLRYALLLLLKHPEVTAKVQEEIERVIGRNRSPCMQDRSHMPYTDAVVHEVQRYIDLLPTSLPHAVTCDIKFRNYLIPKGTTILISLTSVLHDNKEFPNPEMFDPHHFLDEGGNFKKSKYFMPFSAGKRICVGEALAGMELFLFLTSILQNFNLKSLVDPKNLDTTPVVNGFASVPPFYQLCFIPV
Sequence of Cytochrome P450 2C19 (P33261 whole entry): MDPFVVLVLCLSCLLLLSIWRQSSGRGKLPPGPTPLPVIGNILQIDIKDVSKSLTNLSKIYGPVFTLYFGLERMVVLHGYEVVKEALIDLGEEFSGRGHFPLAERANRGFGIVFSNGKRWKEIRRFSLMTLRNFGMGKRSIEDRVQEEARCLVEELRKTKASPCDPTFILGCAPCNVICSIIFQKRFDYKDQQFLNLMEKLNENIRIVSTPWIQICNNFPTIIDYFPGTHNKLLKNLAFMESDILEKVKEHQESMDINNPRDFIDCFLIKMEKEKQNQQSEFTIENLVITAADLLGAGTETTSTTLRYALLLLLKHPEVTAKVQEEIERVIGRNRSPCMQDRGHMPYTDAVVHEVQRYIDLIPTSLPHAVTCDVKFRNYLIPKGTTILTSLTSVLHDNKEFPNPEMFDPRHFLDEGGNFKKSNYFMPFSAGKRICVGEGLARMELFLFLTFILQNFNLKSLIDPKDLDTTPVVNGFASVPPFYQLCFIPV

Row | Compound | IC50 (Stearoyl-CoA desaturase [1]) [nM] | IC50 (Acyl-CoA desaturase 1) [nM] | IC50 (Stearoyl-CoA desaturase [2]) [nM] | ED50 (Mus musculus [3]) [mg/kg] | solubility [4] [µM] | solubility [5] [µM] | Cmax [6] [ng/mL] | Tmax [7] [min] | AUC(0-t) at 8 h [8] [ng·h/mL] | half-life [9] [min] | further results
1 | c1ccc2c(c1)CCC1(CCN(c3ccc(-c4nnc(Cc5ccncc5)o4)nn3)CC1)O2 | 6 | 4 | 7 | 7 |  |  |  |  |  |  | 
2 | Fc1ccc(F)c2c1CCC1(CCN(c3ccc(-c4nnc(Cc5cccnc5)o4)nn3)CC1)O2 | 0.1 | 0.5 | 1 | < 2 |  |  |  |  |  |  | 
3 | Cc1cccc2c1CCC1(CCN(c3ccc(-c4nnc(Cc5cccnc5)o4)nn3)CC1)O2 | 0.2 | 0.2 | 0.7 | 1 | 91 (≈ 41.4 µg/mL) | < 0.5 | 1100 | 48 | 2100 | 36 | 
4 | Fc1cccc2c1CCC1(CCN(c3ccc(-c4nnc(Cc5cccnc5)o4)nn3)CC1)O2 | 0.3 | 2 | 0.7 | 0.6 | > 100 | < 0.5 | 2900 | 78 | 6800 | 60 | remaining at 0.5 h [10]: 65%; remaining at 0.5 h [11]: 51%; IC50 (Cytochrome P450 1A2): 18000 nM; IC50 (Cytochrome P450 2C9): 3000 nM; IC50 (Cytochrome P450 2C19): 14000 nM; IC50 (Cytochrome P450 2D6): 27000 nM; IC50 (Cytochrome P450 3A4): 1600 nM; half-life [12]: 24 min; clearance [13]: 53 mL/min/kg; Vd [14]: 1.3 L/kg; Activity (Mus musculus [15]): Non-toxic; inhibition (Mus musculus [16]): Dose-dependent effect; inhibition (Mus musculus [17]): Active; inhibition in vivo at 10 mg/kg (Mus musculus [18]): 66%; inhibition in vivo at 0.3 mg/kg (Mus musculus [19]): 32%; bioavailability [20]: > 95%; Activity (Mus musculus [21]): Toxic; Activity (Mus musculus [22]): Non-toxic; Activity (Mus musculus [23]): Non-toxic; Activity (Mus musculus [24]): Non-toxic
5 | O=C(NCCc1cccnc1)c1ccc(N2CCC3(CCc4ccccc4O3)CC2)nn1 | 27 | 10 | 76 | 5 |  |  |  |  |  |  | 
